In ChEMBL document CHEMBL5303300, “EUbOPEN Chemogenomics Library - Multiplex” (2023):
“And” between values parts separate entries of the source, which are not always exact repeats. Equal values may be shown once.

System: HEK-293T
Assay: Multiplex assay against HEK293T
Format: toxicity, cell-based
Details: human, number of replicates 2
Summary of the method: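 With compound added, live cells were imaged on a CQ1 microscope at 37°C and 5% CO2; staining with Hoechst33342, BioTracker Green Microtubule Cytoskeleton Dye, MitoTracker Red and Annexin V Alexa Fluor 680 had been done at seeding. The CellPathfinder machine-learning gating scheme split cells into Hoechst high-intensity objects or normal cells, normal cells into healthy, pyknosed or fragmented nuclei, and pyknosed cells into mitotic or apoptotic. The tubulin, mitochondrial-mass and membrane-permeability phenotypes are per cents of healthy-nucleus cells.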

[1] = 12 h, 1 µM, compound concentration 1 uM
[2] = 12 h, 10 µM, compound concentration 10 uM
[3] = 24 h, 1 µM, compound concentration 1 uM
[4] = 24 h, 10 µM, compound concentration 10 uM
[5] = 48 h, 1 µM, compound concentration 1 uM
[6] = 48 h, 10 µM, compound concentration 10 uM

CN(C)C/C=C/C(=O)Nc1ccc(C(=O)Nc2cccc(Nc3ncc(Cl)c(-c4c[nH]c5ccccc45)n3)c2)cc1
Population Apoptotic (%) [1]: 42% and 60% | Population Fragmented Nuclei (%) [1]: 2% and 4% | Population Healthy Nuclei (%) [1]: 51% and 52% | Population Hoechst High Intensity Objects (%) [1]: 23% and 21% | Population Membrane Permeable-Phenotype (%) [1]: 9% and 14% | Population Mitochondria Different-Phenotype (%) [1]: 37% and 41% | Population Mitotic Cells (%) [1]: 57% and 40% | Population Normal (%) [1]: 76% and 78% | Population Pyknosed Nuclei (%) [1]: 46% and 43% | Population Tubulin-Different-Phenotype (%) [1]: 89% and 83% | Total Cell Count [1]: 442 and 379 | Population Apoptotic (%) [2]: 52% and 73% | Population Fragmented Nuclei (%) [2]: 3% and 2% | Population Healthy Nuclei (%) [2]: 61% and 57% | Population Hoechst High Intensity Objects (%) [2]: 17% and 19% | Population Membrane Permeable-Phenotype (%) [2]: 10% and 5% | Population Mitochondria Different-Phenotype (%) [2]: 26% and 31% | Population Mitotic Cells (%) [2]: 47% and 26% | Population Normal (%) [2]: 82% and 80% | Population Pyknosed Nuclei (%) [2]: 35% and 40% | Population Tubulin-Different-Phenotype (%) [2]: 91% and 95% | Total Cell Count [2]: 459 and 452 | Population Apoptotic (%) [3]: 61% and 75% | Population Fragmented Nuclei (%) [3]: 4% and 5% | Population Healthy Nuclei (%) [3]: 43% and 50% | Population Hoechst High Intensity Objects (%) [3]: 24% and 23% | Population Membrane Permeable-Phenotype (%) [3]: 10% and 5% | Population Mitochondria Different-Phenotype (%) [3]: 44% and 45% | Population Mitotic Cells (%) [3]: 38% and 24% | Population Normal (%) [3]: 75% and 76% | Population Pyknosed Nuclei (%) [3]: 51% and 43% | Population Tubulin-Different-Phenotype (%) [3]: 84% and 77% | Total Cell Count [3]: 394 and 349 | Population Apoptotic (%) [4]: 67% and 83% | Population Fragmented Nuclei (%) [4]: 6% and 4% | Population Healthy Nuclei (%) [4]: 49% and 46% | Population Hoechst High Intensity Objects (%) [4]: 19% and 20% | Population Membrane Permeable-Phenotype (%) [4]: 9% and 3% | Population Mitochondria Different-Phenotype (%) [4]: 22% and 35% | Population Mitotic Cells (%) [4]: 32% and 16% | Population Normal (%) [4]: 80% and 79% | Population Pyknosed Nuclei (%) [4]: 43% and 48% | Population Tubulin-Different-Phenotype (%) [4]: 87% and 94% | Total Cell Count [4]: 472 and 454 | Population Apoptotic (%) [5]: 79% and 73% | Population Fragmented Nuclei (%) [5]: 8% and 7% | Population Healthy Nuclei (%) [5]: 49% and 42% | Population Hoechst High Intensity Objects (%) [5]: 20% and 22% | Population Membrane Permeable-Phenotype (%) [5]: 3% and 7% | Population Mitochondria Different-Phenotype (%) [5]: 43% and 55% | Population Mitotic Cells (%) [5]: 20% and 26% | Population Normal (%) [5]: 79% and 77% | Population Pyknosed Nuclei (%) [5]: 42% and 49% | Population Tubulin-Different-Phenotype (%) [5]: 63% and 74% | Total Cell Count [5]: 354 and 385 | Population Apoptotic (%) [6]: 79% and 85% | Population Fragmented Nuclei (%) [6]: 8% and 7% | Population Healthy Nuclei (%) [6]: 36% and 31% | Population Hoechst High Intensity Objects (%) [6]: 21% and 19% | Population Membrane Permeable-Phenotype (%) [6]: 7% and 3% | Population Mitochondria Different-Phenotype (%) [6]: 33% and 41% | Population Mitotic Cells (%) [6]: 20% and 14% | Population Normal (%) [6]: 78% and 80% | Population Pyknosed Nuclei (%) [6]: 54% and 60% | Population Tubulin-Different-Phenotype (%) [6]: 82% and 97% | Total Cell Count [6]: 449 and 445

COc1cc(Nc2cnc(C#N)c(O[C@H](C)CN(C)C)n2)ncc1-c1cnn(C)c1
Population Apoptotic (%) [1]: 43% and 40% | Population Fragmented Nuclei (%) [1]: 3% | Population Healthy Nuclei (%) [1]: 78% and 82% | Population Hoechst High Intensity Objects (%) [1]: 4% and 7% | Population Membrane Permeable-Phenotype (%) [1]: 5% and 3% | Population Mitochondria Different-Phenotype (%) [1]: 19% and 14% | Population Mitotic Cells (%) [1]: 56% and 59% | Population Normal (%) [1]: 95% and 92% | Population Pyknosed Nuclei (%) [1]: 18% and 14% | Population Tubulin-Different-Phenotype (%) [1]: 54% and 50% | Total Cell Count [1]: 593 and 622 | Population Apoptotic (%) [2]: 59% and 57% | Population Fragmented Nuclei (%) [2]: 2% | Population Healthy Nuclei (%) [2]: 62% and 75% | Population Hoechst High Intensity Objects (%) [2]: 6% and 4% | Population Membrane Permeable-Phenotype (%) [2]: 5% and 3% | Population Mitochondria Different-Phenotype (%) [2]: 45% and 52% | Population Mitotic Cells (%) [2]: 40% and 43% | Population Normal (%) [2]: 93% and 95% | Population Pyknosed Nuclei (%) [2]: 35% and 21% | Population Tubulin-Different-Phenotype (%) [2]: 87% and 90% | Total Cell Count [2]: 383 and 486 | Population Apoptotic (%) [3]: 28% and 26% | Population Fragmented Nuclei (%) [3]: 5% | Population Healthy Nuclei (%) [3]: 84% and 80% | Population Hoechst High Intensity Objects (%) [3]: 8% and 7% | Population Membrane Permeable-Phenotype (%) [3]: 4% | Population Mitochondria Different-Phenotype (%) [3]: 11% and 14% | Population Mitotic Cells (%) [3]: 71% and 73% | Population Normal (%) [3]: 91% and 92% | Population Pyknosed Nuclei (%) [3]: 9% and 13% | Population Tubulin-Different-Phenotype (%) [3]: 46% and 41% | Total Cell Count [3]: 801 and 735 | Population Apoptotic (%) [4]: 63% and 69% | Population Fragmented Nuclei (%) [4]: 2% and 3% | Population Healthy Nuclei (%) [4]: 76% and 78% | Population Hoechst High Intensity Objects (%) [4]: 9% and 10% | Population Membrane Permeable-Phenotype (%) [4]: 3% and 4% | Population Mitochondria Different-Phenotype (%) [4]: 47% and 42% | Population Mitotic Cells (%) [4]: 36% and 30% | Population Normal (%) [4]: 90% and 89% | Population Pyknosed Nuclei (%) [4]: 20% and 18% | Population Tubulin-Different-Phenotype (%) [4]: 85% and 82% | Total Cell Count [4]: 524 and 415 | Population Apoptotic (%) [5]: 31% and 47% | Population Fragmented Nuclei (%) [5]: 9% and 7% | Population Healthy Nuclei (%) [5]: 79% and 80% | Population Hoechst High Intensity Objects (%) [5]: 9% and 8% | Population Membrane Permeable-Phenotype (%) [5]: 6% and 8% | Population Mitochondria Different-Phenotype (%) [5]: 8% and 11% | Population Mitotic Cells (%) [5]: 68% and 52% | Population Normal (%) [5]: 90% and 91% | Population Pyknosed Nuclei (%) [5]: 10% and 12% | Population Tubulin-Different-Phenotype (%) [5]: 39% and 46% | Total Cell Count [5]: 1105 and 1012 | Population Apoptotic (%) [6]: 71% and 67% | Population Fragmented Nuclei (%) [6]: 3% | Population Healthy Nuclei (%) [6]: 44% and 52% | Population Hoechst High Intensity Objects (%) [6]: 12% and 11% | Population Membrane Permeable-Phenotype (%) [6]: 4% | Population Mitochondria Different-Phenotype (%) [6]: 69% and 77% | Population Mitotic Cells (%) [6]: 28% and 32% | Population Normal (%) [6]: 87% and 88% | Population Pyknosed Nuclei (%) [6]: 52% and 43% | Population Tubulin-Different-Phenotype (%) [6]: 81% and 89% | Total Cell Count [6]: 374 and 473

CN[C@@H]1C[C@H]2O[C@@](C)([C@@H]1OC)n1c3ccccc3c3c4c(c5c6ccccc6n2c5c31)C(=O)NC4 [STAUROSPORINE]
Population Apoptotic (%) [2]: 56% and 55% and 68% and 63% | Population Fragmented Nuclei (%) [2]: 20% and 14% and 21% | Population Healthy Nuclei (%) [2]: 37% and 34% and 23% and 29% | Population Hoechst High Intensity Objects (%) [2]: 7% and 8% and 5% | Population Membrane Permeable-Phenotype (%) [2]: 11% and 12% and 7% | Population Mitochondria Different-Phenotype (%) [2]: 46% and 52% and 60% and 51% | Population Mitotic Cells (%) [2]: 43% and 44% and 31% and 36% | Population Normal (%) [2]: 92% and 91% and 94% | Population Pyknosed Nuclei (%) [2]: 41% and 51% and 55% and 50% | Population Tubulin-Different-Phenotype (%) [2]: 72% and 77% and 76% | Population Apoptotic (%) [4]: 85% and 83% and 86% | Population Fragmented Nuclei (%) [4]: 16% and 13% | Population Healthy Nuclei (%) [4]: 17% and 22% and 23% and 18% | Population Hoechst High Intensity Objects (%) [4]: 12% and 8% and 10% and 7% | Population Membrane Permeable-Phenotype (%) [4]: 10% and 7% and 6% | Population Mitochondria Different-Phenotype (%) [4]: 45% and 63% and 62% | Population Mitotic Cells (%) [4]: 14% and 16% and 13% | Population Normal (%) [4]: 87% and 91% and 89% and 92% | Population Pyknosed Nuclei (%) [4]: 66% and 64% and 63% and 65% | Population Tubulin-Different-Phenotype (%) [4]: 58% and 59% and 76% and 79% | Population Apoptotic (%) [6]: 90% and 89% and 87% and 81% | Population Fragmented Nuclei (%) [6]: 13% and 11% and 10% | Population Healthy Nuclei (%) [6]: 23% and 17% and 22% and 20% | Population Hoechst High Intensity Objects (%) [6]: 14% and 9% and 11% | Population Membrane Permeable-Phenotype (%) [6]: 11% and 6% and 5% | Population Mitochondria Different-Phenotype (%) [6]: 47% and 62% and 64% and 65% | Population Mitotic Cells (%) [6]: 9% and 10% and 12% and 18% | Population Normal (%) [6]: 85% and 90% and 88% | Population Pyknosed Nuclei (%) [6]: 63% and 71% and 66% | Population Tubulin-Different-Phenotype (%) [6]: 59% and 72% and 68% and 75%
